Published values of several laboratories.
Protocols differ between the studies behind these lines.
Target: Casein kinase I isoform delta (CSNK1D, Homo sapiens, UniProt P48730)

Compound | observed | mode | method | concentration | endpoint | result
CS(=O)(=O)Nc1cccc(-c2csc(NC(=O)CSc3nc4nccnc4c(=O)n3CCc3ccccc3)n2)c1 | enzyme activity | inhibitor |  | 10 µM | inhibition | 10%
CCCOc1ccc(OC)c(F)c1C(=O)c1ccc(C(=O)N[C@@H]2CNC[C@H]2NC(=O)c2ccc3[nH]ncc3c2)cc1 | enzyme activity | inhibitor |  | 10 µM | remaining activity | 43%
CC(C)(C)c1nc(-c2cccc(NS(=O)(=O)c3c(F)cccc3F)c2F)c(-c2ccnc(N)n2)s1 | enzyme activity | inhibitor | radiometric | 1 µM | remaining activity | 81%
COc1cc2ncnc(Nc3ccc(Oc4ccccc4)cc3C)c2cc1OC | enzyme activity | inhibitor |  | 1 µM | inhibition | 0%
Cc1cnc(NC2CCOCC2)nc1-n1cnc(C(=O)NC(CN)c2cc(F)cc(Cl)c2)c1 (stereo not shown) | enzyme activity | inhibitor | radiometric | 1 µM | remaining activity | 53%
O=C(NCc1ncc(C(F)(F)F)cc1Cl)c1ccc2c(c1)C1(CCS(=O)(=O)CC1)[C@@H](C1CC1)N2S(=O)(=O)c1ccc(F)cc1 | cell-free assay |  | competition with immobilised ligand | 1 µM | remaining binding | 93%
CCCS(=O)(=O)Nc1ccc(F)c(C(=O)c2c[nH]c3ncc(-c4ccc(Cl)cc4)cc23)c1F | enzyme activity | inhibitor |  | 1 µM | inhibition | < 10%
Nc1ncnc2occ(-c3ccc(NC(=O)Nc4cc(C(F)(F)F)ccc4F)cc3)c12 | cell-free assay | inhibitor |  | 20 µM | remaining signal | 3.9%
CC(=O)N1CCC(c2ccc(C(=O)NC3=NCCN3)cc2C(F)(F)F)CC1 | cell-free assay |  | competition with immobilised ligand | 1 µM | remaining binding | 100%
COc1cc(Cl)c(C(=O)N[C@@H](CN[C@H]2CC[C@@H](N)CC2)Cc2ccc(C#N)cc2)cc1-c1ccc(CN[C@H](C)c2ccc(C)cc2)o1 | enzyme activity | inhibitor |  | 1 µM | remaining activity | 89%
CCN(CC)c1ccc(C2=NNC(=O)CC2C)cc1[N+](=O)[O-] (stereo not shown) | enzyme activity | inhibitor |  | 10 µM | remaining activity | 109%
CN(c1ccnc(CNc2nc(Nc3ccc4c(c3)CC(=O)N4)ncc2C(F)(F)F)n1)S(C)(=O)=O | cell-free assay |  | competition with immobilised ligand | 1 µM | remaining binding | 100%
O=C1Nc2ccc(Cl)cc2C1=Cc1cc(Cl)c(O)c(Cl)c1 | cell-free assay |  |  | 0.5 µM | remaining signal | 89.6%
COc1cc(Nc2cnc(C#N)c(O[C@H](C)CN(C)C)n2)ncc1-c1cnn(C)c1 | enzyme activity | inhibitor | radiometric | 10 µM | remaining activity | 22%
COc1cc2ncnc(Nc3ccc(F)c(Cl)c3)c2cc1OCCCN1CCOCC1 | cell-free assay |  |  | 0.5 µM | remaining signal | 90.4%
Nc1c(C(=O)NCc2ccc(C(=O)NCCCC3CCCCC3)cc2)cnn1-c1ccccc1 | cell-free assay |  | competition with immobilised ligand | 0.1 µM | remaining binding | 100%
COc1cc2c(Nc3ccc(Br)cc3F)ncnc2cc1OCC1CCN(C)CC1 | cell-free assay |  |  | 0.5 µM | remaining signal | 94.4%
O=C(Nc1cnn(-c2csc(C(=O)NC3COC3)c2)c1)Nc1c(F)cccc1Cl | enzyme activity | inhibitor |  | 5 µM | remaining activity | 117%
C[C@@]1(Cc2ccc(C#N)cc2)C(=O)N(c2cc(Cl)cc(Cl)c2)c2ncc(C(=O)NC3(c4nc(C5CCC5)no4)CC3)n21 | cell-free assay |  | competition with immobilised ligand | 1 µM | remaining binding | 100%
COc1cc(/C=C/C(=O)CC(=O)/C=C/c2ccc(O)c(OC)c2)ccc1O | enzyme activity | inhibitor |  | 1 µM | activity vs control | 105%
COc1cc2c(N3CCN(C(=O)Nc4ccc(OC(C)C)cc4)CC3)ncnc2cc1OCCCN1CCCCC1 | cell-free assay |  |  | 0.5 µM | remaining signal | 90.9%
CS(=O)(=O)N1CCCC(NC(=O)[C@H](CCC2CCCCC2)NC(=O)c2ccc(CNC(=O)c3cnc4ccccn34)cc2)C1 (stereo partly shown) | cell-free assay |  | competition with immobilised ligand | 0.1 µM | remaining binding | 84%
FC(F)(F)Oc1cccc(-c2cnc3ccc(-c4ccncc4)nn23)c1 | enzyme activity | inhibitor | radiometric | 5 µM | activity vs control | 97%
CN([C@@H]1CCc2c(CC(=O)O)c3cc(S(C)(=O)=O)ccc3n2C1)S(=O)(=O)c1ccc(F)cc1 | cell-free assay |  | competition with immobilised ligand | 1 µM | remaining binding | 100%
Cc1ccc(C(=O)Nc2ccc(CN3CCN(C)CC3)c(C(F)(F)F)c2)cc1C#Cc1cnc2cccnn12 | enzyme activity |  |  | 23.5 nM | remaining activity | 100%
